Legend:
H4 = assay: In vitro cytotoxic activity against human H4 cancer cell lines after 3 days of culture; Activity expressed as log IC50; type: functional
Procedure, shortened: (§1)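 Adherent human cancer cell lines seeded at 10 000 to 40 000 cells/mL (depending on cell type) and left 24 h before treatment. Nine concentrations, 10^-9 to 10^-5 M in semilog steps, for 72 h. Growth measured by MTT reduction to formazan, absorbance 570 nm (reference 630 nm). Sextuplicate wells. IC50 is the concentration giving 50% lower overall growth than control.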

[1] = In vitro cytotoxic activity against human MCF7HTB-22 cancer cell lines after 3 days of culture; type: functional
Procedure, shortened: (§2)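 MTT overall-growth panel across 57 human cancer lines. Cells were plated for 24 h at 10 000–40 000 cells/mL, depending on cell type. Drugs were given at nine concentrations, 10^-9 to 10^-5 M in semilog steps, for 3 days. Absorbance was read at 570 nm with a 630 nm reference, in sextuplicate. Surviving cells are expressed as % of untreated control (100%).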

MDA-MB-231 = assay: In vitro cytotoxic activity against human MDA-MB-231 cancer cell lines after 3 days of culture; type: functional; procedure, shortened: as §2
HT-1080 = assay: In vitro cytotoxic activity against human HT1080 cancer cell lines after 3 days of culture; type: functional; procedure, shortened: as §2
[2] = In vitro cytotoxic activity against human SW948 cancer cell lines after 3 days of culture; type: functional
Procedure, shortened: (§3)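 Human cancer cell lines, seeded 10 000–40 000 cells/mL and plated for 24 h, then exposed 72 h to nine drug concentrations from 10^-9 to 10^-5 M in semilog steps. Overall growth read by MTT reduction to formazan, absorbance at 570 nm (reference 630 nm). Sextuplicate wells; IC50 is the concentration reducing overall growth by 50% versus untreated control.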

DU-145 = assay: In vitro cytotoxic activity against human DU145 cancer cell lines after 3 days of culture; type: functional; procedure, shortened: as §2
786-0 = assay: In vitro cytotoxic activity against human 786-O cancer cell lines after 3 days of culture; type: functional; procedure, shortened: as §2
A549 = assay: In vitro cytotoxic activity against human A549 cancer cell lines after 3 days of culture; type: functional; procedure, shortened: as §2
PC-3 = assay: In vitro cytotoxic activity against human PC-3 cancer cell lines after 3 days of culture; type: functional; procedure, shortened: as §2
[3] = In vitro cytotoxic activity against human SW1088 cancer cell lines after 3 days of culture; Activity expressed as log IC50; type: functional; procedure, shortened: as §1
HCT-15 = assay: In vitro cytotoxic activity against human HCT-15 cancer cell lines after 3 days of culture; type: functional; procedure, shortened: as §2
BT-20 = assay: In vitro cytotoxic activity against human BT-20 cancer cell lines after 3 days of culture; type: functional; procedure, shortened: as §2
Malme-3M = assay: In vitro cytotoxic activity against human MALME-3M cancer cell lines after 3 days of culture; type: functional; procedure, shortened: as §2
[4] = In vitro cytotoxic activity against human SCC-9 cancer cell lines after 3 days of culture; type: functional; procedure, shortened: as §2
MES-SA = assay: In vitro cytotoxic activity against human MES-SA cancer cell lines after 3 days of culture; type: functional; procedure, shortened: as §2
LoVo = assay: In vitro cytotoxic activity against human LoVo cancer cell lines after 3 days of culture; type: functional; procedure, shortened: as §2
SK-MEL-28 = assay: In vitro cytotoxic activity against human SKMEL-28 cancer cell lines after 3 days of culture; type: functional; procedure, shortened: as §3
[5] = In vitro cytotoxic activity against human SK-UT-1B cancer cell lines after 3 days of culture; type: functional; procedure, shortened: as §3
[6] = In vitro cytotoxic activity against human Hs 174.T cancer cell lines after 3 days of culture; type: functional; procedure, shortened: as §2
[7] = In vitro cytotoxic activity against human Su.86.86 cancer cell lines after 3 days of culture; type: functional; procedure, shortened: as §3
[8] = In vitro cytotoxic activity against human HT144 cancer cell lines after 3 days of culture; type: functional; procedure, shortened: as §2
T98G = assay: In vitro cytotoxic activity against human T98G cancer cell lines after 3 days of culture; type: functional; procedure, shortened: as §3
[9] = In vitro cytotoxic activity against human Hs 683 cancer cell lines after 3 days of culture; Activity expressed as log IC50; type: functional; procedure, shortened: as §1
BXPC-3 = assay: In vitro cytotoxic activity against human BxPC-3 cancer cell lines after 3 days of culture; type: functional; procedure, shortened: as §2
[10] = In vitro cytotoxic activity against human Hs 729 cancer cell lines after 3 days of culture; type: functional; procedure, shortened: as §2
ACHN = assay: In vitro cytotoxic activity against human ACHN cancer cell lines after 3 days of culture; type: functional; procedure, shortened: as §2
CAKI-2 = assay: In vitro cytotoxic activity against human CAKI-2 cancer cell lines after 3 days of culture; type: functional; procedure, shortened: as §2
ZR-75-1 = assay: In vitro cytotoxic activity against human ZR-75-1 cancer cell lines after 3 days of culture; type: functional; procedure, shortened: as §3
A498 = assay: In vitro cytotoxic activity against human A-498 cancer cell lines after 3 days of culture; type: functional; procedure, shortened: as §2
MIA PaCa-2 = assay: In vitro cytotoxic activity against human MiaPaca-2 cancer cell lines after 3 days of culture; type: functional; procedure, shortened: as §2
[11] = In vitro cytotoxic activity against human Capan-2 cancer cell lines after 3 days of culture; type: functional; procedure, shortened: as §2
[12] = In vitro cytotoxic activity against human […] cancer cell lines after 3 days of culture; type: functional; procedure, shortened: as §2
[13] = In vitro cytotoxic activity against human Detroit 562 cancer cell lines after 3 days of culture; type: functional; procedure, shortened: as §2
[14] = In vitro cytotoxic activity against human C32 cancer cell lines after 3 days of culture; type: functional; procedure, shortened: as §2
T47D = assay: In vitro cytotoxic activity against human T-47D cancer cell lines after 3 days of culture; type: functional; procedure, shortened: as §3
U373 MG = assay: In vitro cytotoxic activity against human U-373MG cancer cell lines after 3 days of culture; type: functional, U-373MG ATCC; procedure, shortened: as §3
Hs-578T = assay: In vitro cytotoxic activity against human Hs 578.T cancer cell lines after 3 days of culture; type: functional; procedure, shortened: as §2
U-87 MG = assay: In vitro cytotoxic activity against human U87MG cancer cell lines after 3 days of culture; type: functional, U-87MG ATCC; procedure, shortened: as §3
A204 = assay: In vitro cytotoxic activity against human A204 cancer cell lines after 3 days of culture; type: functional; procedure, shortened: as §2
PANC-1 = assay: In vitro cytotoxic activity against human Panc-1 cancer cell lines after 3 days of culture; type: functional; procedure, shortened: as §2
T-24 = assay: In vitro cytotoxic activity against human T24 cancer cell lines after 3 days of culture; type: functional; procedure, shortened: as §3
LNCaP = assay: In vitro cytotoxic activity against human LNCaP cancer cell lines after 3 days of culture; type: functional; procedure, shortened: as §2
[15] = In vitro cytotoxic activity against human Hs 766.T cancer cell lines after 3 days of culture; Activity expressed as log IC50; type: functional; procedure, shortened: as §1
HT1197 = assay: In vitro cytotoxic activity against human HT1197 cancer cell lines after 3 days of culture; type: functional; procedure, shortened: as §2
DLD-1 = assay: In vitro cytotoxic activity against human DLD-1 cancer cell lines after 3 days of culture; type: functional; procedure, shortened: as §2
HT-29 = assay: In vitro cytotoxic activity against human HT-29 cancer cell lines after 3 days of culture; type: functional; procedure, shortened: as §2
[16] = In vitro cytotoxic activity against human AL-12T cancer cell lines after 3 days of culture; type: functional; procedure, shortened: as §2
[17] = In vitro cytotoxic activity against human SK-LMS-1 cancer cell lines after 3 days of culture; type: functional; procedure, shortened: as §2
[18] = In vitro cytotoxic activity against human SW1783 cancer cell lines after 3 days of culture; Activity expressed as log IC50; type: functional; procedure, shortened: as §1
CFPAC-1 = assay: In vitro cytotoxic activity against human CFPAC-1 cancer cell lines after 3 days of culture; Activity expressed as log IC50; type: functional; procedure, shortened: as §1
[19] = In vitro cytotoxic activity against human G361 cancer cell lines after 3 days of culture; type: functional; procedure, shortened: as §2
WiDr = assay: In vitro cytotoxic activity against human WiDr cancer cell lines after 3 days of culture; type: functional; procedure, shortened: as §3
[20] = In vitro cytotoxic activity against human 769-P cancer cell lines after 3 days of culture; type: functional; procedure, shortened: as §2
A-427 = assay: In vitro cytotoxic activity against human A427 cancer cell lines after 3 days of culture; type: functional; procedure, shortened: as §2
FaDu = assay: In vitro cytotoxic activity against human FaDu cancer cell lines after 3 days of culture; type: functional; procedure, shortened: as §2

Q: Which results are given for `CCc1c2c(nc3ccc(O)cc13)-c1cc3c(c(=O)n1C2)COC(=O)[C@]3(O)CC` [7-ETHYL-10-HYDROXYCAMPTOTHECIN]?
A: Log IC50 (H4): -6.5; Log IC50 [1]: -7.5; Log IC50 (MDA-MB-231): -5.3; Log IC50 (HT-1080): -7.3; Log IC50 [2]: -7.7; Log IC50 (DU-145): -9; Log IC50 (786-0): -8.3; Log IC50 (A549): -7.4; Log IC50 (PC-3): -6.7; Log IC50 [3]: -5.4; Log IC50 (HCT-15): -7.1; Log IC50 (BT-20): -6.5; Log IC50 (Malme-3M): -5.2; Log IC50 [4]: -6.1; Log IC50 (MES-SA): -7.1; Log IC50 (LoVo): -6.4; Log IC50 (SK-MEL-28): -7.3; Log IC50 [5]: -9; Log IC50 [6]: -6.9; Log IC50 [7]: -6.5; Log IC50 [8]: -7.6; Log IC50 (T98G): -7.3; Log IC50 [9]: -7; Log IC50 (BXPC-3): -7.1; Log IC50 [10]: -7.3; Log IC50 (ACHN): -8.3; Log IC50 (CAKI-2): -5.3; Log IC50 (ZR-75-1): -7.4; Log IC50 (A498): -6.9; Log IC50 (MIA PaCa-2): -6.6; Log IC50 [11]: -6.3; Log IC50 [12]: -9; Log IC50 [13]: -8; Log IC50 [14]: -8.7; Log IC50 (T47D): -7.3; Log IC50 (U373 MG): -9; Log IC50 (Hs-578T): -6.3; Log IC50 (U-87 MG): -8.1; Log IC50 (A204): -7.7; Log IC50 (PANC-1): -5.1; Log IC50 (T-24): -8.2; Log IC50 (LNCaP): -5.5; Log IC50 [15]: -5.6; Log IC50 (HT1197): -5; Log IC50 (DLD-1): -6.8; Log IC50 (HT-29): -7.5; Log IC50 [16]: -6.1; Log IC50 [17]: -6.4; Log IC50 [18]: -7.3; Log IC50 (CFPAC-1): -8.3; Log IC50 [19]: -5.6; Log IC50 (WiDr): -6.6; Log IC50 [20]: -7.9; Log IC50 (A-427): -9; Log IC50 (FaDu): -8.9

Reference: ChEMBL document CHEMBL1144441, “Identification of a novel cardenolide (2''-oxovoruscharin) from Calotropis procera and the hemisynthesis of novel derivatives displaying potent in vitro antitumor activities and high in vivo tolerance: structure-activity relationship analyses” (J Med Chem, 2005)
